Assay results taken from ChEMBL document CHEMBL3739406, “Trisubstituted Thieno[3,2-b]pyrrole 5-Carboxamides as Potent Inhibitors of Alphaviruses” (J Med Chem, 2015).
pEC50: −log10 of the molar value. The source made the active and inactive calls. The rule behind the calls is not given here.

How the values were obtained:
Chikungunya virus [1] = test: Antiviral activity against wild type Chikungunya virus IMT infected in HEK293T cells assessed as inhibition of infectivity measured at 24 hrs postinfection by FITC/DAPI staining based array scan VTI HCS reader analysis; assay type: functional, cell-based; settings: HEK-293T
Onyong-nyong virus = test: Antiviral activity against O'nyong-nyong virus infected in HEK293T cells assessed as inhibition of infectivity measured at 24 hrs postinfection by FITC/DAPI staining based array scan VTI HCS reader analysis; assay type: functional, cell-based; settings: HEK-293T
Chikungunya virus [2] = test: Antiviral activity against Chikungunya virus infected in HEK293T cells assessed as reduction of infectivity measured at 24 hrs postinfection by gaussia luciferase reporter gene assay; assay type: functional, cell-based; settings: HEK-293T
[3] = Cytotoxicity against HEK293T cells assessed as cell viability at antiviral EC50 after 24 hrs by cell titer-glo luminescent cell viability assay; assay type: cell-based, HEK-293T; settings: human, read-out: Activity
Method in brief: (§1)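 HEK 293T cells, 3 × 10⁴/well, seeded overnight, then exposed 24 h to compound (0.01–100 μM, triplicate) in DMEM pH 6.8 with 10% FBS. Viability read by CellTiter-Glo luminescence. Normalized to untreated (100%) and medium blank (0%); CC50 by five-parameter curve fit.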

Chikungunya virus [4] = test: Antiviral activity against wild type Chikungunya virus IMT infected in HEK293T cells assessed as inhibition of infectivity at 5 uM measured at 24 hrs postinfection by FITC/DAPI staining based array scan VTI HCS reader analysis; assay type: functional; settings: HEK-293T
Chikungunya virus [5] = test: Antiviral activity against wild type Chikungunya virus IMT infected in HEK293T cells assessed as inhibition of nsP1 protein expression at 5 uM measured at 24 hrs postinfection by Western blot method; assay type: functional, cell-based; settings: HEK-293T
Chikungunya virus [6] = test: Antiviral activity against wild type Chikungunya virus IMT infected in HEK293T cells assessed as inhibition of nsP3 protein expression at 5 uM measured at 24 hrs postinfection by Western blot method; assay type: functional, cell-based; settings: HEK-293T
Chikungunya virus [7] = test: Antiviral activity against wild type Chikungunya virus IMT infected in HEK293T cells assessed as inhibition of viral capsid protein at 5 uM measured at 24 hrs postinfection by Western blot method; assay type: functional, cell-based; settings: HEK-293T
Chikungunya virus [8] = test: Antiviral activity against wild type Chikungunya virus IMT infected in HEK293T cells assessed as inhibition of E2 protein expression at 5 uM measured at 24 hrs postinfection by Western blot method; assay type: functional, cell-based; settings: HEK-293T
Sindbis virus = test: Antiviral activity against wild type Sindbis virus infected in HEK293T cells assessed as inhibition of infectivity measured at 24 hrs postinfection by FITC/DAPI staining based array scan VTI HCS reader analysis; assay type: functional, organism-based; settings: HEK-293T
[9] = Selectivity index, ratio of CC50 for HEK293T cells to EC50 for Chikungunya virus infected in HEK293T cells; assay type: toxicity, cell-based, HEK-293T; settings: human, read-out: Ratio CC50/EC50
[10] = Cytotoxicity against HEK293T cells assessed as reduction in cell viability after 24 hrs by cell titer-glo luminescent cell viability assay; assay type: cell-based, HEK-293T; settings: human; method in brief: as §1
Chikungunya virus [11] = test: Antiviral activity against wild type Chikungunya virus IMT infected in HEK293T cells assessed as inhibition of nsP1 protein expression measured at 24 hrs postinfection by Western blot method; assay type: functional, cell-based; settings: HEK-293T
Chikungunya virus [12] = test: Antiviral activity against wild type Chikungunya virus IMT infected in HEK293T cells assessed as inhibition of nsP3 protein expression measured at 24 hrs postinfection by Western blot method; assay type: functional, cell-based; settings: HEK-293T
Chikungunya virus [13] = test: Antiviral activity against wild type Chikungunya virus IMT infected in HEK293T cells assessed as inhibition of capsid protein expression measured at 24 hrs postinfection by Western blot method; assay type: functional, cell-based; settings: HEK-293T
Chikungunya virus [14] = test: Antiviral activity against wild type Chikungunya virus IMT infected in HEK293T cells assessed as inhibition of E2 protein expression measured at 24 hrs postinfection by Western blot method; assay type: functional, cell-based; settings: HEK-293T
HEK293 = test: Toxicity in HEK293T cells infected with Chikungunya virus IMT assessed as reduction in beta-actin protein expression at 0.1 to 5 uM measured at 24 hrs postinfection by Western blot method; assay type: cell-based; settings: human, hek293, 24 h
Chikungunya virus [15] = test: Antiviral activity against wild type Chikungunya virus IMT infected in HEK293T cells assessed as reduction of viral nsP1 gene expression measured at 24 hrs postinfection by qRT-PCR method; assay type: functional, cell-based; settings: HEK-293T
Chikungunya virus [16] = test: Antiviral activity against wild type Chikungunya virus IMT infected in HEK293T cells assessed as reduction of viral nsP1 gene expression at 2.5 uM measured at 24 hrs postinfection by qRT-PCR method relative to control; assay type: functional, HEK-293T
Chikungunya virus [17] = test: Antiviral activity against wild type Chikungunya virus IMT infected in HEK293T cells assessed as reduction of viral E1 gene expression measured at 24 hrs postinfection by qRT-PCR method; assay type: functional, cell-based; settings: HEK-293T
Chikungunya virus [18] = test: Antiviral activity against wild type Chikungunya virus IMT infected in HEK293T cells assessed as reduction of viral E1 gene expression at 2.5 uM measured at 24 hrs postinfection by qRT-PCR method relative to control; assay type: functional, HEK-293T

Row | Structure (SMILES) | pEC50 (Chikungunya virus [1]) | inhibition (Chikungunya virus [1]) | pEC50 (Onyong-nyong virus) | pEC50 (Chikungunya virus [2]) | viability at 24 h [3] [%] | inhibition at 5 µM (Chikungunya virus [4]) [%] | pEC50 (Sindbis virus) | selectivity ratio [9] | CC50 at 24 h [10] [µM] | inhibition (Chikungunya virus [11]) | inhibition (Chikungunya virus [12]) | inhibition (Chikungunya virus [13]) | inhibition (Chikungunya virus [14]) | Activity (HEK293) | Activity (Chikungunya virus [15]) | Activity (Chikungunya virus [17]) | also measured
1 | NC(=O)c1ncn([C@@H]2O[C@H](CO)[C@@H](O)[C@H]2O)n1 [RIBAVIRIN] | 4.70 | Dose-dependent effect | 4.74 | 4.88 | > 80 | 10 | 5.29 |  |  |  |  |  |  |  |  |  | inhibition (Chikungunya virus [5]): inactive; inhibition (Chikungunya virus [6]): inactive; inhibition (Chikungunya virus [7]): inactive; inhibition (Chikungunya virus [8]): inactive
2 | CCCNC(=O)C1CCN(C(=O)c2cc3sc(Br)cc3n2Cc2ccc(OC)cc2)CC1 | 5.71 | Dose-dependent effect | 5.59 | 5.51 | > 80 | 60 | 5.94 | > 32 | > 100 | Dose-dependent effect | Dose-dependent effect | Dose-dependent effect | Dose-dependent effect | Non-toxic | Dose-dependent effect | Dose-dependent effect | fold change (FC) (Chikungunya virus [16]): 100; fold change (FC) (Chikungunya virus [18]): 100
3 | CCCNC(=O)C1CCN(C(=O)c2cc3sc(CO)cc3n2Cc2ccc(OC)cc2)CC1 | 5.62 | Dose-dependent effect |  | 5.36 | > 80 | 60 |  | 3.6 | 15.5 | Dose-dependent effect | Dose-dependent effect | Dose-dependent effect | Dose-dependent effect | Non-toxic | Dose-dependent effect | Dose-dependent effect | 
